# Measurements reported in ChEMBL document CHEMBL1932946, “Design, synthesis and anticonvulsant evaluation of novel N-(4-substituted phenyl)-2-[4-(substituted) benzylidene]-hydrazinecarbothio amides” (Eur J Med Chem, 2012).
# Calls of active or inactive are those of the source. The calls are words filed in the database; no cut-off is given here.
# Test system: Mus musculus
# Test: Neurotoxicity in albino CF-1 mouse assessed as minimum motor impairment at 300 mg/kg, ip after 4 hrs by rotarod test
# Type: toxicity, organism-based
# Set-up: dose 300 mg/kg, route intraperitoneal
# Conditions: in vivo
# How it was run: (§1)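 Minimal motor impairment assessed in male CF-1 albino mice (18–25 g) at 0.5 and 4 h after i.p. doses of 30, 100 and 300 mg/kg, given in 0.5% methyl cellulose. Minimum dose toxic in half or more of mice recorded.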
row,Compound,Activity
1,O=[N+]([O-])c1ccc(Oc2ccc(/C=N/NC(=S)Nc3ccc(Cl)cc3)cc2)cc1,Non-toxic
2,Cc1ccc(Oc2ccc(/C=N/NC(=S)Nc3ccc(Cl)cc3)cc2)cc1,Non-toxic
3,S=C(N/N=C/c1ccc(Oc2ccccc2)cc1)Nc1ccccc1,Non-toxic
4,Cc1ccc(Oc2ccc(/C=N/NC(=S)Nc3ccc(F)cc3)cc2)cc1,Non-toxic
5,Fc1ccc(NC(=S)N/N=C/c2ccc(Oc3ccc4ccccc4c3)cc2)cc1,Non-toxic
6,S=C(N/N=C/c1ccc(Oc2ccccc2)cc1)Nc1ccc(Br)cc1,Non-toxic
7,S=C(N/N=C/c1ccc(Oc2ccc3c(c2)OCO3)cc1)Nc1ccc(Cl)cc1,Non-toxic
8,Cc1cc(Oc2ccc(/C=N/NC(=S)Nc3ccc(F)cc3)cc2)ccc1Cl,Non-toxic
9,S=C(N/N=C/c1ccc(Oc2ccc(Br)cc2)cc1)Nc1ccc(Cl)cc1,Non-toxic
10,S=C(N/N=C/c1ccc(Oc2ccc(Cl)cc2)cc1)Nc1ccc(Cl)cc1,Non-toxic
11,Cc1ccc(Oc2ccc(/C=N/NC(=S)Nc3ccc(Br)cc3)cc2)cc1,Non-toxic
12,S=C(N/N=C/c1ccc(Oc2ccc3c(c2)OCO3)cc1)Nc1ccc(Br)cc1,Non-toxic
13,S=C(N/N=C/c1ccc(Oc2ccc3ccccc3c2)cc1)Nc1ccccc1,Non-toxic
14,S=C(N/N=C/c1ccc(Oc2ccc(Cl)cc2)cc1)Nc1ccccc1,Non-toxic
15,S=C(N/N=C/c1ccc(Oc2ccc3ccccc3c2)cc1)Nc1ccc(Br)cc1,Non-toxic
16,S=C(N/N=C/c1ccc(Oc2ccc3c(c2)OCO3)cc1)Nc1ccccc1,Non-toxic

# Test system: Mus musculus
# Test: Anticonvulsant activity in albino CF-1 mouse assessed as protection against 6 Hz psychomotor seizure at 100 mg/kg, ip after 2 hrs by minimal clonic seizure test
# Type: functional
# Conditions: not given
# How it was run: (§2)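 Male CF-1 albino mice (18–25 g) given compound i.p., suspended in 0.5% methyl cellulose, 100 mg/kg in screen. Four mice per time point challenged at 0.25, 0.5, 1.0, 2.0 and 4.0 h via corneal electrodes (32 mA, 3 s, 6 Hz). Protection = absence of psychomotor seizure (minimal clonic phase, automatistic behaviours). Scored as animals protected/tested.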
row,Compound,Activity
1,Cc1ccc(Oc2ccc(/C=N/NC(=S)Nc3ccc(F)cc3)cc2)cc1,inactive
2,Fc1ccc(NC(=S)N/N=C/c2ccc(Oc3ccc4ccccc4c3)cc2)cc1,Active
3,S=C(N/N=C/c1ccc(Oc2ccccc2)cc1)Nc1ccc(Br)cc1,inactive
4,Cc1cc(Oc2ccc(/C=N/NC(=S)Nc3ccc(F)cc3)cc2)ccc1Cl,inactive
5,Cc1ccc(Oc2ccc(/C=N/NC(=S)Nc3ccc(Br)cc3)cc2)cc1,inactive

# Test system: not listed separately
# Test: Neuroprotective activity in hippocampal slice assessed as protection against kainic acid-induced cell death using propidium iodide staining
# Type: functional, tissue-based
# Conditions: Hippocampus
# How it was run: (§3)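 Qualitative primary screen on organotypic hippocampal slice cultures. Cell death induced by NMDA or kainic acid, with or without test compound. Propidium iodide present in all wells; PI fluorescence intensity taken as proportional to cell death.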
row,Compound,Activity
1,S=C(N/N=C/c1ccc(Oc2ccccc2)cc1)Nc1ccc(Br)cc1,inactive

# Test system: Mus musculus
# Test: Anticonvulsant activity in albino CF-1 mouse assessed as protection against 6 Hz psychomotor seizure at 100 mg/kg, ip after 1 hr by minimal clonic seizure test
# Type: functional
# Conditions: not given
# How it was run: as §2
row,Compound,Activity
1,Cc1ccc(Oc2ccc(/C=N/NC(=S)Nc3ccc(F)cc3)cc2)cc1,inactive
2,Fc1ccc(NC(=S)N/N=C/c2ccc(Oc3ccc4ccccc4c3)cc2)cc1,inactive
3,S=C(N/N=C/c1ccc(Oc2ccccc2)cc1)Nc1ccc(Br)cc1,inactive
4,Cc1cc(Oc2ccc(/C=N/NC(=S)Nc3ccc(F)cc3)cc2)ccc1Cl,Active
5,Cc1ccc(Oc2ccc(/C=N/NC(=S)Nc3ccc(Br)cc3)cc2)cc1,Active

# Test system: Mus musculus
# Test: Anticonvulsant activity in albino CF-1 mouse assessed as protection against 6 Hz psychomotor seizure at 100 mg/kg, ip after 0.25 hrs by minimal clonic seizure test
# Type: functional
# Conditions: not given
# How it was run: as §2
row,Compound,Activity
1,Cc1ccc(Oc2ccc(/C=N/NC(=S)Nc3ccc(F)cc3)cc2)cc1,Active
2,Fc1ccc(NC(=S)N/N=C/c2ccc(Oc3ccc4ccccc4c3)cc2)cc1,inactive
3,S=C(N/N=C/c1ccc(Oc2ccccc2)cc1)Nc1ccc(Br)cc1,inactive
4,Cc1cc(Oc2ccc(/C=N/NC(=S)Nc3ccc(F)cc3)cc2)ccc1Cl,inactive
5,Cc1ccc(Oc2ccc(/C=N/NC(=S)Nc3ccc(Br)cc3)cc2)cc1,inactive

# Test system: Mus musculus
# Test: Neurotoxicity in albino CF-1 mouse assessed as minimum motor impairment at 300 mg/kg, ip after 0.5 hrs by rotarod test
# Type: toxicity, organism-based
# Set-up: dose 300 mg/kg, route intraperitoneal
# Conditions: in vivo
# How it was run: as §1
row,Compound,Activity
1,O=[N+]([O-])c1ccc(Oc2ccc(/C=N/NC(=S)Nc3ccc(Cl)cc3)cc2)cc1,Non-toxic
2,Cc1ccc(Oc2ccc(/C=N/NC(=S)Nc3ccc(Cl)cc3)cc2)cc1,Non-toxic
3,S=C(N/N=C/c1ccc(Oc2ccccc2)cc1)Nc1ccccc1,Non-toxic
4,Cc1ccc(Oc2ccc(/C=N/NC(=S)Nc3ccc(F)cc3)cc2)cc1,Non-toxic
5,Fc1ccc(NC(=S)N/N=C/c2ccc(Oc3ccc4ccccc4c3)cc2)cc1,Non-toxic
6,S=C(N/N=C/c1ccc(Oc2ccccc2)cc1)Nc1ccc(Br)cc1,Non-toxic
7,S=C(N/N=C/c1ccc(Oc2ccc3c(c2)OCO3)cc1)Nc1ccc(Cl)cc1,Non-toxic
8,Cc1cc(Oc2ccc(/C=N/NC(=S)Nc3ccc(F)cc3)cc2)ccc1Cl,Non-toxic
9,S=C(N/N=C/c1ccc(Oc2ccc(Br)cc2)cc1)Nc1ccc(Cl)cc1,Non-toxic
10,S=C(N/N=C/c1ccc(Oc2ccc(Cl)cc2)cc1)Nc1ccc(Cl)cc1,Non-toxic
11,Cc1ccc(Oc2ccc(/C=N/NC(=S)Nc3ccc(Br)cc3)cc2)cc1,Non-toxic
12,S=C(N/N=C/c1ccc(Oc2ccc3c(c2)OCO3)cc1)Nc1ccc(Br)cc1,Non-toxic
13,S=C(N/N=C/c1ccc(Oc2ccc3ccccc3c2)cc1)Nc1ccccc1,Non-toxic
14,S=C(N/N=C/c1ccc(Oc2ccc(Cl)cc2)cc1)Nc1ccccc1,Non-toxic
15,S=C(N/N=C/c1ccc(Oc2ccc3ccccc3c2)cc1)Nc1ccc(Br)cc1,Non-toxic
16,S=C(N/N=C/c1ccc(Oc2ccc3c(c2)OCO3)cc1)Nc1ccccc1,Non-toxic

# Test system: Mus musculus
# Test: Anticonvulsant activity in albino CF-1 mouse assessed as protection against 6 Hz psychomotor seizure at 100 mg/kg, ip after 0.5 hrs by minimal clonic seizure test
# Type: functional
# Conditions: not given
# How it was run: as §2
row,Compound,Activity
1,Fc1ccc(NC(=S)N/N=C/c2ccc(Oc3ccc4ccccc4c3)cc2)cc1,inactive
2,S=C(N/N=C/c1ccc(Oc2ccccc2)cc1)Nc1ccc(Br)cc1,Active
3,Cc1cc(Oc2ccc(/C=N/NC(=S)Nc3ccc(F)cc3)cc2)ccc1Cl,Active
4,Cc1ccc(Oc2ccc(/C=N/NC(=S)Nc3ccc(Br)cc3)cc2)cc1,Active

# Same assay, conditions: route intraperitoneal
row,Compound,Activity
1,Cc1ccc(Oc2ccc(/C=N/NC(=S)Nc3ccc(F)cc3)cc2)cc1,50%

# Test system: Mus musculus
# Test: Anticonvulsant activity in albino CF-1 mouse assessed as protection against 6 Hz psychomotor seizure at 100 mg/kg, ip after 4 hrs by minimal clonic seizure test
# Type: functional, organism-based
# Set-up: dose 100 mg/kg
# Conditions: not given
# How it was run: as §2
row,Compound,Activity
1,Cc1ccc(Oc2ccc(/C=N/NC(=S)Nc3ccc(F)cc3)cc2)cc1,inactive
2,Fc1ccc(NC(=S)N/N=C/c2ccc(Oc3ccc4ccccc4c3)cc2)cc1,Active
3,S=C(N/N=C/c1ccc(Oc2ccccc2)cc1)Nc1ccc(Br)cc1,inactive
4,Cc1cc(Oc2ccc(/C=N/NC(=S)Nc3ccc(F)cc3)cc2)ccc1Cl,inactive
5,Cc1ccc(Oc2ccc(/C=N/NC(=S)Nc3ccc(Br)cc3)cc2)cc1,inactive

# Test system: not listed separately
# Test: Octanol-phosphate buffer partition coefficient, log P of the compound at 5 mg after 24 hrs by UV spectroscopic analysis
# Type: physicochemical
# Conditions: not given
# How it was run: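 5 mg compound added to 10 mL octanol plus 10 mL phosphate buffer in a stoppered tube. Mixture shaken mechanically 24 h at room temperature, then left 6 h in a separating funnel to equilibrate.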
row,Compound,logP at 24 h
1,O=[N+]([O-])c1ccc(Oc2ccc(/C=N/NC(=S)Nc3ccc(Cl)cc3)cc2)cc1,5.52
2,Cc1ccc(Oc2ccc(/C=N/NC(=S)Nc3ccc(Cl)cc3)cc2)cc1,5.97
3,S=C(N/N=C/c1ccc(Oc2ccccc2)cc1)Nc1ccccc1,4.9
4,Cc1ccc(Oc2ccc(/C=N/NC(=S)Nc3ccc(F)cc3)cc2)cc1,5.48
5,Fc1ccc(NC(=S)N/N=C/c2ccc(Oc3ccc4ccccc4c3)cc2)cc1,6.2
6,S=C(N/N=C/c1ccc(Oc2ccccc2)cc1)Nc1ccc(Br)cc1,6.38
7,S=C(N/N=C/c1ccc(Oc2ccc3c(c2)OCO3)cc1)Nc1ccc(Cl)cc1,5.54
8,Cc1cc(Oc2ccc(/C=N/NC(=S)Nc3ccc(F)cc3)cc2)ccc1Cl,6.07
9,S=C(N/N=C/c1ccc(Oc2ccc(Br)cc2)cc1)Nc1ccc(Cl)cc1,6.37
10,S=C(N/N=C/c1ccc(Oc2ccc(Cl)cc2)cc1)Nc1ccc(Cl)cc1,6.2
11,Cc1ccc(Oc2ccc(/C=N/NC(=S)Nc3ccc(Br)cc3)cc2)cc1,6.17
12,S=C(N/N=C/c1ccc(Oc2ccc3c(c2)OCO3)cc1)Nc1ccc(Br)cc1,5.52
13,S=C(N/N=C/c1ccc(Oc2ccc3ccccc3c2)cc1)Nc1ccccc1,6.07
14,S=C(N/N=C/c1ccc(Oc2ccc(Cl)cc2)cc1)Nc1ccccc1,5.52
15,S=C(N/N=C/c1ccc(Oc2ccc3ccccc3c2)cc1)Nc1ccc(Br)cc1,6.93
16,S=C(N/N=C/c1ccc(Oc2ccc3c(c2)OCO3)cc1)Nc1ccccc1,4.8

# Test system: not listed separately
# Test: Neuroprotective activity in hippocampal slice assessed as protection against NMDA-induced cell death using propidium iodide staining
# Type: functional, tissue-based
# Conditions: Hippocampus
# How it was run: as §3
row,Compound,Activity
1,S=C(N/N=C/c1ccc(Oc2ccccc2)cc1)Nc1ccc(Br)cc1,inactive
